The values that follow come from article PMC7442691 (Nature chemical biology, 2020).

Test [1] concerns the target Pin1 (Homo sapiens, UniProt Q13526). The experiment in a line: Cellular target engagement, live cell competition with BJP-DTB. Format: cell-based. The following applies: PATU-8988T cells, 5 h treatment. The method, boiled down:
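PATU-8988T, PC3 or MDA-MB-468 cells (2.5 million per 10 cm plate) were dosed next day with test compound, either as a concentration series for 5 h or at 5 μM over time. Cells were PBS-washed, scraped and lysed (HEPES pH 7.4, NP-40, TCEP, protease inhibitors). Lysate (500 μg protein) took desthiobiotin-tagged probe at 4°C, then streptavidin agarose for 1 h at 4°C. Washed beads were boiled in LDS for immunoblotting.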

Test [2] concerns PATU-8988T C1 (Pin1 WT) and C2 (Pin1 KO). The experiment in a line: Cell viability, dose series in 2D monolayer, C1 vs C2. It counts as cell-based, human. The note with it: juglone 4 days, KPT-6566 3 days.
For test [3], the system named is FKBP12^F36V-Pin1. The experiment in a line: dTAG degradation of FKBP12F36V-Pin1 by immunoblot. Format: cell-based, human. The following applies: for rescue of dTAG-13 degradation by pretreatment: 2 h pretreatment, then 5 h dTAG-13 500 nM. Background: Immunoblotting shows a protein as a band on a membrane.
Test [4] deals with PATU-8988T cells (parental, C1, C2 and transduced C2). The experiment in a line: Cell viability, growth over time in 2D-adherent monolayer. It counts as cell-based, human. The gist of the method:
(§1)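 Cells seeded at 100 per well in 96-well plates, one plate per time point, and dosed the day after plating with DMSO, test compound or dTAG-13 at 37°C, 5% CO2. Medium and compound were renewed every 48 h, with Dox 100 ng/mL added for inducible C2 cells. CellTiter-Glo luminescence was normalised to a Day 0 plate read before dosing. At least n = 3 biological replicates.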

Test [5] concerns phospho-CDK1 Tyr15, c-Myc, β-Catenin, NFkB p65. The experiment in a line: Inhibitor effects on Pin1 downstream signaling. It counts as cell-based, human. The note with it: C2 + FKBP12F36V-Pin1 cells, 5 h. The method, boiled down: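 Cells seeded at 100,000 per 6-well well, treated next day with DMSO, test compound, dTAG-13 or Dox, then lysed in RIPA with protease/phosphatase inhibitors for western blotting. For fractionation, 2 million cells per 10 cm plate were treated 5.5 h, trypsinised and split by nuclear/cytoplasmic extraction kit. For Wnt3a arms, cells had 4 h compound, then Wnt3a (50 ng/mL) for 4 more hours.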

Test [6] relates to PATU-8988T FKBP12^F36V-KRAS^G12V; KRAS^−/− clone. The experiment in a line: Viability with FKBP12F36V-KRASG12V degradation, 4 days. It counts as cell-based, human. The following applies: 4-day treatment; dTAG-13 100 nM, BJP-06-005-3 5 μM. The method, boiled down: as §1
[7] abbreviates: C2 + FKBP12F36V-Pin1 cells, 5 h.

Chain of Pin1 (Q13526 whole entry): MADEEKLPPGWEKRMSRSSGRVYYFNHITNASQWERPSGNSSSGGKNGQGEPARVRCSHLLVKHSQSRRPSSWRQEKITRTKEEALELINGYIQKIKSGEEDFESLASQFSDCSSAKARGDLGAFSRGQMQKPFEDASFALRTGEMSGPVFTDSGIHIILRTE

For the compound `CC(C)(C)c1ccc(S(=O)(=O)N=C2C=C(SCC(=O)O)C(=O)c3ccccc32)cc1` [KPT-6566], in test [1], the “competition with BJP-DTB for cellular Pin1” value was “unable to validate that KPT-6566 engages cellular Pin1”. Besides, the “anti-proliferative effects, C1 versus C2” value in test [2] is “identical anti-proliferative effects in C1 and C2”.
Turning to `NS(=O)(=O)OC[C@@H]1C[C@@H](n2ccc3c(N[C@H]4CCc5ccccc54)ncnc32)C[C@@H]1O` [MLN4924], the “rescue of dTAG-13 degradation by pretreatment” value in test [3] is “degradation was rescued upon pretreatment”.
Same read-out and setting: for `CC(C)C[C@H](NC(=O)[C@H](CCc1ccccc1)NC(=O)CN1CCOCC1)C(=O)N[C@@H](Cc1ccccc1)C(=O)N[C@@H](CC(C)C)C(=O)[C@@]1(C)CO1` [carfilzomib] the value was “degradation was rescued upon pretreatment”.
`CC[C@H](C(=O)N1CCCC[C@H]1C(=O)O[C@H](CCc1ccc(OC)c(OC)c1)c1ccccc1OCC(=O)NCCCCCCOc1cccc2c1C(=O)N(C1CCC(=O)NC1=O)C2=O)c1cc(OC)c(OC)c(OC)c1` (stereo partly drawn) [dTAG-13]: the cell proliferation result in test [4] (C2 + FKBP12F36V-Pin1, 2.5 μM) is given as “not at 2.5 μM”. For the same compound, the cell proliferation result in test [4] (C2 + FKBP12F36V-Pin1, 100 or 500 nM) was “diminished cell proliferation after 6–8 days”. Besides, the time to degradation in test [3] (500 nM dTAG-13) was in the range of 2 to 4 h. Besides, in test [3] (setting [7]), the “concentration at which hook effect apparent” value was determined as 1 µM and the “concentration of maximal degradation” value was 100 to 500 nM. In addition, the “phospho-CDK1 Tyr15” value in test [5] is “also increased phospho-CDK1 Tyr15”. In addition, the cell viability result in test [6] is given as “modest viability effects”.
As to `O=C1C=CC(=O)c2c(O)cccc21` [juglone], the “anti-proliferative effects, C1 versus C2” value in test [2] was “identical anti-proliferative effects in C1 and C2”.
